ChEMBL document CHEMBL2331491, “Novel imidazophenoxazine-4-sulfonamides: their synthesis and evaluation as potential inhibitors of PDE4” (Bioorg Med Chem, 2013)

Key:
[1] = target: T1, 3',5'-cyclic-AMP phosphodiesterase 4B (Homo sapiens, UniProt Q07343); experiment: Inhibition of PDE4B1 (unknown origin) expressed in sf9 cells using cAMP as substrate preincubated at 30 uM for 15 mins before substrate addition measured after 1 hr by luminescence assay
Outline: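 His-tagged PDE4B1 was expressed in baculovirus-infected Sf9 cells (lysed 48 h post infection) and purified on Ni-NTA. 10 ng of enzyme was preincubated 15 min with compound or DMSO vehicle, then given cAMP substrate for 1 h. The reaction was stopped and detection reagent added for 10 min in the dark before reading luminescence. % inhibition = (RLU vehicle − RLU inhibitor)/RLU vehicle × 100, at a single screening concentration.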

[2] = target: T1, 3',5'-cyclic-AMP phosphodiesterase 4B; experiment: Inhibition of PDE4B1 (unknown origin) expressed in sf9 cells using cAMP as substrate preincubated for 15 mins before substrate addition measured after 1 hr by luminescence assay
Outline: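 Ni-NTA-purified His-tagged PDE4B1 from baculovirus-infected Sf9 cells was used at 10 ng per reaction. Enzyme was preincubated 15 min with compound (9 concentrations) or DMSO, then cAMP for 1 h. After stop solution and 10 min detection reagent in the dark, luminescence was read. % inhibition was taken versus vehicle RLU. IC50 came from nonlinear regression of the dose-response curve and is given as mean ± SD.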

T1 sequence (Q07343 whole entry): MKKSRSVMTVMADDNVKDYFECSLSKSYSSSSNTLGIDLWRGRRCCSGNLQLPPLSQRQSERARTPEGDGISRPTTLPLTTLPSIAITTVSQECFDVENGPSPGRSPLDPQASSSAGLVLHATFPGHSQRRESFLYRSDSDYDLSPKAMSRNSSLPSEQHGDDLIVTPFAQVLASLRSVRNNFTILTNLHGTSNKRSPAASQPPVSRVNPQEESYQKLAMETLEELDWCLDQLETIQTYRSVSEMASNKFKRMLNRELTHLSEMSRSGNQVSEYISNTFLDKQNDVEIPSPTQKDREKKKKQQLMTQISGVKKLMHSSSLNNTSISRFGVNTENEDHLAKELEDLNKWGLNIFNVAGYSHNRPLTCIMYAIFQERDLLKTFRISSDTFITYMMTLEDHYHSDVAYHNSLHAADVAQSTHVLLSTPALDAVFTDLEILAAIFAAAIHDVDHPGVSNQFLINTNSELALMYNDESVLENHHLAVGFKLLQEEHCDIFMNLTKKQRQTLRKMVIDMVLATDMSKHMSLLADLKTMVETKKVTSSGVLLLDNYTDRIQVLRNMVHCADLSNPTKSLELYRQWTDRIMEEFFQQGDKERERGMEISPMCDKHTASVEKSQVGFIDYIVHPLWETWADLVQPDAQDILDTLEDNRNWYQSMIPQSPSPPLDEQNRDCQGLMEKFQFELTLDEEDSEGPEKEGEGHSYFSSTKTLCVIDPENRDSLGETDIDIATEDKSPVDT

Structure (SMILES)	inhibition [1]	IC50 [2]	inhibition [2]
NS(=O)(=O)c1cc2c3c(c1)nc(-c1cccc([N+](=O)[O-])c1)n3-c1ccccc1O2	66.8%	–	–
NS(=O)(=O)c1cc2c3c(c1)nc(-c1ccccc1O)n3-c1ccccc1O2	89.3%	3.31 µM	Dose-dependent effect
NS(=O)(=O)c1cc2c3c(c1)nc(-c1cccc(O)c1)n3-c1ccccc1O2	87.6%	–	–
NS(=O)(=O)c1cc2c3c(c1)nc(-c1ccc(Cl)cc1)n3-c1ccccc1O2	80.3%	–	–
COc1cc(-c2nc3cc(S(N)(=O)=O)cc4c3n2-c2ccccc2O4)ccc1O	82.4%	–	–
NS(=O)(=O)c1cc2c3c(c1)nc(-c1c(Cl)cccc1Cl)n3-c1ccccc1O2	80.2%	–	–
NS(=O)(=O)c1cc2c3c(c1)nc(-c1cccc(Br)c1)n3-c1ccccc1O2	89.7%	1.23 µM	Dose-dependent effect
NS(=O)(=O)c1cc2c3c(c1)nc(-c1ccccc1Br)n3-c1ccccc1O2	81%	–	–
NS(=O)(=O)c1cc2c3c(c1)nc(-c1ccc(O)cc1)n3-c1ccccc1O2	88.8%	–	–
CCN(CC)c1ccc(-c2nc3cc(S(N)(=O)=O)cc4c3n2-c2ccccc2O4)c(O)c1	19.7%	–	–
NS(=O)(=O)c1cc2c3c(c1)nc(-c1cc(Br)ccc1F)n3-c1ccccc1O2	92.9%	0.53 µM	Dose-dependent effect
NS(=O)(=O)c1cc2c3c(c1)nc(-c1ccccc1)n3-c1ccccc1O2	79.7%	–	–
COc1ccc(-c2nc3cc(S(N)(=O)=O)cc4c3n2-c2ccccc2O4)cc1	66.5%	–	–
NS(=O)(=O)c1cc2c3c(c1)nc(-c1ccccc1Cl)n3-c1ccccc1O2	76.3%	–	–
